# Calls of active or inactive are those of the source.
# Experiments:
# [1] = species on record: Bos taurus; test: Displacement of [3H]Ro151788 from GABA(A)/BzR in bovine cerebral cortex membrane at 10 uM; type: cell membranes
# In short: (§1)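 Bovine cerebral cortex membranes in 50 mM Tris-citrate pH 7.4; [3H]flumazenil displacement. Compounds first tested at a fixed 10 µM; Ki determined only when inhibition exceeded 80%, using at least six concentrations. Five experiments run in triplicate; IC50 obtained by iterative curve fitting and converted to Ki with the Cheng–Prusoff equation.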
# [2] = test system: Mus musculus; test: Antihyperalgesic activity Swiss albino mouse […] assessed as licking latency time at 30 mg/kg, po after 60 mins by hot plate test (reference value: 16.6 +/- 0.8 secs); type: functional
# In short: (§2)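 Hot plate at 52.5 ± 0.1 °C in non-diabetic male Swiss mice. Latency to licking of fore or hind paws was timed before dosing and every 15 min up to 60 min after oral dosing. Mice with pretest latencies below 12 s or above 18 s were excluded. Cut-off was 45 s.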
# [3] = test system: Mus musculus; test: Antihyperalgesic activity against streptozotocin-induced hyperalgesia in Swiss albino mouse […] assessed as licking latency time at 30 mg/kg, po after 45 mins by hot plate test (reference value: 8.8 +/- 0.7 secs); type: functional
# [4] = test system: Mus musculus; test: Antihyperalgesic activity Swiss albino mouse […] assessed as licking latency time at 30 mg/kg, po after 45 mins by hot plate test (reference value: 16.6 +/- 0.8 secs); type: functional; in short: as §2
# [5] = test system: Mus musculus; test: Antihyperalgesic activity against streptozotocin-induced hyperalgesia in Swiss albino mouse […] assessed as licking latency time at 30 mg/kg, po after 30 mins by hot plate test (reference value: 8.8 +/- 0.7 secs); type: functional
# [6] = test system: Mus musculus; test: Antihyperalgesic activity Swiss albino mouse […] assessed as licking latency time at 30 mg/kg, po after 30 mins by hot plate test (reference value: 16.6 +/- 0.8 secs); type: functional; in short: as §2
# [7] = test system: Mus musculus; test: Antihyperalgesic activity against streptozotocin-induced hyperalgesia in Swiss albino mouse […] assessed as licking latency time at 30 mg/kg, po after 15 mins by hot plate test (reference value: 8.8 +/- 0.7 secs); type: functional
# [8] = test system: Mus musculus; test: Antihyperalgesic activity Swiss albino mouse […] assessed as licking latency time at 30 mg/kg, po after 15 mins by hot plate test (reference value: 16.6 +/- 0.8 secs); type: functional; in short: as §2
# [9] = test system: Mus musculus; test: Anxiolytic-like activity in Swiss albino mouse at 30 mg/kg, po after 30 mins by light/dark box test; type: functional, organism-based; design: dose 30 mg/kg
# In short: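 Male Swiss mice tested in a two-compartment light/dark box. Transfers between compartments and time spent in the lit side recorded. Compound given po 30 min before testing, in 10 ml/kg; flumazenil given i.p. for antagonism; 8 mice per group.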
# [10] = Displacement of [3H]Ro151788 from GABA(A)/BzR in bovine cerebral cortex membrane; type: cell membranes, Bos taurus; in short: as §1
# [11] = test system: Mus musculus; test: Antihyperalgesic activity against streptozotocin-induced hyperalgesia in Swiss albino mouse […] assessed as licking latency time at 30 mg/kg, po after 60 mins by hot plate test (reference value: 8.8 +/- 0.7 secs); type: functional
# [12] = test system: Mus musculus; test: Analgesic activity in Swiss albino mouse abdominal constriction model assessed as decrease in number of acetic acid-induced writhing at 30 to 60 mg/kg, po after 30 mins; type: functional, organism-based; conditions: Abdomen
# In short: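 Male Swiss albino mice (23–30 g). Compounds given po in 1% CMC vehicle 30 min before the test. Acetic acid 0.6% injected i.p. at 10 ml/kg. Stretching movements were counted for 10 min, starting 5 min after the acetic acid injection. 8–15 mice per group.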
# [13] = test system: Mus musculus; test: Anticonvulsant activity in Swiss albino mouse […] assessed as protection against intraperitoneally administered pentylenetetrazol-induced seizures at 10 mg/kg, po after 30 mins; type: functional
# In short: (§3)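 Male Swiss albino mice. Compounds given po and PTZ 90 mg/kg injected 30 min later; PTZ was dissolved in 0.9% NaCl saline. Clonic generalized convulsions were recorded over 30 min. Each value is the mean of 10 mice. The methods give the PTZ route as s.c. and the table footnote gives it as ip.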
# [14] = test system: Rattus norvegicus; test: Antinociceptive activity in Sprague-Dawley rat mononeuropathy pain model assessed as increase in injured paw pressure at 30 mg/kg, po after 45 mins by paw pressure test relative to non-treated control; type: functional
# In short: (§4)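 Chronic constriction injury: loose ligatures placed on the common sciatic nerve under chloral hydrate; contralateral sham dissection. Tested 14 days after surgery. Paw pressure applied at 32 g/s; threshold taken as the force causing the first struggle; cut-off 250 g; pretest outliers (<40 g or >75 g) excluded. Oral dosing in 10 ml/kg; read at 15, 30 and 45 min; compared with a CMC-treated group.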
# [15] = test system: Rattus norvegicus; test: Antinociceptive activity in Sprague-Dawley rat mononeuropathy pain model assessed as increase in injured paw pressure at 30 mg/kg, po after 30 mins by paw pressure test relative to non-treated control; type: functional; in short: as §4
# [16] = test system: Rattus norvegicus; test: Antinociceptive activity in Sprague-Dawley rat mononeuropathy pain model assessed as increase in injured paw pressure at 30 mg/kg, po after 15 mins by paw pressure test relative to non-treated control; type: functional; in short: as §4
# [17] = test system: Rattus norvegicus; test: Toxicity in Sprague-Dawley rat mononeuropathy pain model assessed as effect on contralateral paw pressure at 30 mg/kg, po after 45 mins by paw pressure test; type: organism-based; design: dose 30 mg/kg, route oral; conditions: in vivo, 0.75 h
# In short: (§5)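 Same sciatic-ligation rat model, 14 days after surgery. Threshold measured on the non-operated contralateral hind paw by analgesimeter at 32 g/s; first-struggle endpoint; 250 g cut-off; pretest rats outside 40–75 g rejected. Compound given po in 10 ml/kg; readings at 15, 30 and 45 min.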
# [18] = test system: Rattus norvegicus; test: Toxicity in Sprague-Dawley rat mononeuropathy pain model assessed as effect on contralateral paw pressure at 30 mg/kg, po after 30 mins by paw pressure test; type: organism-based; design: dose 30 mg/kg, route oral; conditions: in vivo, 0.5 h; in short: as §5
# [19] = test system: Rattus norvegicus; test: Toxicity in Sprague-Dawley rat mononeuropathy pain model assessed as effect on contralateral paw pressure at 30 mg/kg, po after 15 mins by paw pressure test; type: organism-based; design: dose 30 mg/kg, route oral; conditions: in vivo, 0.25 h; in short: as §5
# [20] = test system: Mus musculus; test: Antihyperalgesic activity against streptozotocin-induced hyperalgesia in Swiss albino mouse […] assessed as licking latency time at 30 mg/kg, po after 60 mins by hot plate test (reference value: 9.3 +/- 0.7 secs); type: functional
# [21] = test system: Mus musculus; test: Antihyperalgesic activity Swiss albino mouse […] assessed as licking latency time at 30 mg/kg, po after 60 mins by hot plate test (reference value: 16.9 +/- 0.8 secs); type: functional; in short: as §2
# [22] = test system: Mus musculus; test: Antihyperalgesic activity against streptozotocin-induced hyperalgesia in Swiss albino mouse […] assessed as licking latency time at 30 mg/kg, po after 45 mins by hot plate test (reference value: 9.3 +/- 0.7 secs); type: functional
# [23] = test system: Mus musculus; test: Antihyperalgesic activity Swiss albino mouse […] assessed as licking latency time at 30 mg/kg, po after 45 mins by hot plate test (reference value: 16.9 +/- 0.8 secs); type: functional; in short: as §2
# [24] = test system: Mus musculus; test: Antihyperalgesic activity against streptozotocin-induced hyperalgesia in Swiss albino mouse […] assessed as licking latency time at 30 mg/kg, po after 30 mins by hot plate test (reference value: 9.3 +/- 0.7 secs); type: functional
# [25] = test system: Mus musculus; test: Antihyperalgesic activity Swiss albino mouse […] assessed as licking latency time at 30 mg/kg, po after 30 mins by hot plate test (reference value: 16.9 +/- 0.8 secs); type: functional; in short: as §2
# [26] = test system: Mus musculus; test: Antihyperalgesic activity against streptozotocin-induced hyperalgesia in Swiss albino mouse […] assessed as licking latency time at 30 mg/kg, po after 15 mins by hot plate test (reference value: 9.3 +/- 0.7 secs); type: functional
# [27] = test system: Mus musculus; test: Antihyperalgesic activity Swiss albino mouse […] assessed as licking latency time at 30 mg/kg, po after 15 mins by hot plate test (reference value: 16.9 +/- 0.8 secs); type: functional; in short: as §2
# [28] = test system: Mus musculus; test: Anticonvulsant activity in Swiss albino mouse […] assessed as protection against intraperitoneally administered pentylenetetrazol-induced seizures at 30 mg/kg, po after 30 mins; type: functional; in short: as §3
# [29] = test system: Rattus norvegicus; test: Antinociceptive activity in Sprague-Dawley rat mononeuropathy pain model assessed as increase in injured paw pressure at 10 mg/kg, po after 45 mins by paw pressure test relative to non-treated control; type: functional; in short: as §4
# [30] = test system: Rattus norvegicus; test: Antinociceptive activity in Sprague-Dawley rat mononeuropathy pain model assessed as increase in injured paw pressure at 10 mg/kg, po after 30 mins by paw pressure test relative to non-treated control; type: functional; in short: as §4
# [31] = test system: Rattus norvegicus; test: Antinociceptive activity in Sprague-Dawley rat mononeuropathy pain model assessed as increase in injured paw pressure at 10 mg/kg, po after 15 mins by paw pressure test relative to non-treated control; type: functional; in short: as §4
# [32] = test system: Rattus norvegicus; test: Toxicity in Sprague-Dawley rat mononeuropathy pain model assessed as effect on contralateral paw pressure at 10 mg/kg, po after 45 mins by paw pressure test; type: organism-based; design: dose 10 mg/kg, route oral; conditions: in vivo, 0.75 h; in short: as §5
# [33] = test system: Rattus norvegicus; test: Toxicity in Sprague-Dawley rat mononeuropathy pain model assessed as effect on contralateral paw pressure at 10 mg/kg, po after 30 mins by paw pressure test; type: organism-based; design: dose 10 mg/kg, route oral; conditions: in vivo, 0.5 h; in short: as §5
# [34] = test system: Rattus norvegicus; test: Toxicity in Sprague-Dawley rat mononeuropathy pain model assessed as effect on contralateral paw pressure at 10 mg/kg, po after 15 mins by paw pressure test; type: organism-based; design: dose 10 mg/kg, route oral; conditions: in vivo, 0.25 h; in short: as §5
SMILES,inhibition [1] [%],Ki [10] [nM],Activity [14] [g],Activity [15] [g],Activity [16] [g],Activity [17] [g],Activity [18] [g],Activity [19] [g],other results
Cc1cnn2c1n[n+]([O-])c1ccc(Cl)cc12,> 80,400,,,,,,,
O=C(OCc1cccs1)c1cnn2c1n[n+]([O-])c1ccc(Cl)cc12,,6.8,32.8,35.2,33.6,60.9,57.8,59.3,
[O-][n+]1nc2c(I)cnn2c2cc(OCc3ccccc3)ccc21,,,36.4,46.5,37.1,65.1,59.2,62.7,
O=C(c1cccs1)c1cnn2c1n[n+]([O-])c1ccc(Oc3ccccc3)cc12,,,43.2,38.4,37.7,61.2,57.8,60.6,

# Second part, led by results:
inhibition [1] [%],Ki [10] [nM],SMILES,Activity [14] [g],Activity [15] [g],Activity [16] [g],Activity [17] [g],Activity [18] [g],Activity [19] [g],other results
> 80,1.02,CN(Cc1ccccc1)c1ccc2c(c1)n1ncc(I)c1n[n+]2[O-],28.5,26.5,29.2,60.8,62.8,61.7,Time [2]: 17.9 s; Time [3]: 10.4 s; Time [4]: 18.3 s; Time [5]: 11.8 s; Time [6]: 16.8 s; Time [7]: 10.1 s; Time [8]: 17.3 s; Activity [9]: Active; Time [11]: 11.1 s; Activity [12]: inactive; Activity [13]: 10%
> 80,1.6,Cc1cnn2c1nnc1ccc(OCc3ccccc3)cc12,,,,,,,
> 80,,CC(COc1ccc2c(c1)n1ncc(I)c1n[n+]2[O-])c1ccccc1 (racemic),39,40.8,43.4,59.2,61.7,58.8,Time [20]: 18.1 s; Time [21]: 18.2 s; Time [22]: 17.8 s; Time [23]: 17.7 s; Time [24]: 17.5 s; Time [25]: 16.8 s; Time [26]: 16.4 s; Time [27]: 17.2 s; Activity [9]: Active; Activity [12]: inactive; Activity [28]: 0%; Activity [29]: 37.2 g; Activity [30]: 43.5 g; Activity [31]: 42.5 g; Activity [32]: 57.9 g; Activity [33]: 63.5 g; Activity [34]: 59.8 g
> 80,361,Cc1cnn2c1n[n+]([O-])c1ccc(OCC(C)c3ccccc3)cc12 (racemic),,,,,,,
> 80,2.78,Cc1cnn2c1nnc1ccc(NCc3ccccc3)cc12,,,,,,,

# From ChEMBL document CHEMBL2176871, “Development of ligands at γ-aminobutyrric acid type A (GABAA) receptor subtype as new agents for pain relief” (Bioorg Med Chem, 2011)
